sPLA2-III inh – Inhibits HGIII-sPLA2 liposome hydrolysis, primary screen | Q9NZ20 | AID 743126 | inhibition, % at 12.2 µM | QFRET BODIPY PC-A2 liposome hydrolysis, fluorescence | hit rate 0.56% among 370,000;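 active = inhibition above mean plus 3 SD of compounds lying within the high and low control bounds, cut at about 19% in these data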
ARFGAP1 inhibitor – rat ARFGAP1 inhibition; Arfgap1-stimulated ARF1 GTP hydrolysis, GDP FP detection; hit rate 0.26% among 360,000; inhibition, % at 16.5 µM;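 active = inhibition above a per-plate limit, mean inhibition of low control wells plus 3 SD, cut at about 25% in these data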
Target sequence (Q62848 1-136 limits assumed): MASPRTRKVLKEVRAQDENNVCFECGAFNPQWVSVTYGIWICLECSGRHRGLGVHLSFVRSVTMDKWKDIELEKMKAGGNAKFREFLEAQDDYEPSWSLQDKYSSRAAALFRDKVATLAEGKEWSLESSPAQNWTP
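System: truncated rat Arfgap1 GAP domain / Medium: HEPES-based buffer, pH 7.5 / Also added: N-terminally truncated human ARF1-GTP substrate / Incubation: enzyme reaction 120 min at 25 °C after 20 min preincubation / Measured by: FP of antibody-bound GDP Alexa 633 tracer, ex 620/em 688 nm / Replicates: singlicate, each compound tested once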
PLCg1 inh – blocks human PLC-gamma1 enzyme activity; P19174; purified PLC-gamma1, fluorogenic substrate, fluorescence; hit rate 0.84% among 370,000; AID 720700; inhibition, % at 12.2 µM; in the data active = inhibition above about 9.5%
PLC-beta3 inh – blocks human PLC-beta3 enzyme activity; Q01970; Purified PLC-beta3, fluorogenic substrate, fluorescence; inhibition, % at 12.2 µM; hit rate 0.18% among 370,000; in the data active = inhibition above about 11%
ASAP1 GAP inh – blocks human ASAP1-stimulated Arf1 GTP hydrolysis; Q9ULH1; GDP FP detection; inhibition, % at 16.5 µM; hit rate 0.19% among 360,000; AID 624377; in the data active = inhibition above about 25%
hGIII sPLA2 conf – human GIII-sPLA2 inhibition, confirmation | inhibition, % at 12.2 µM | hit rate 34% among 2,000 | recombinant hGIII-sPLA2, BODIPY PC-A2 QFRET fluorescence | AID 743280 | shares compounds with sPLA2-III inh;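 active = mean inhibition across triplicates above the hit cutoff set in the earlier primary screen, cut at about 19% in these data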
BODIPY interf – counter-screen for HGIII-sPLA2 inhibitors: 535nm fluorescence interference; AID 743282; inhibition, % at 12.2 µM; hit rate 8.5% among 2,000; BODIPY FL product fluorescence interference, QFRET; shares compounds with sPLA2-III inh;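 active = average inhibition above the solvent-only control mean plus 3 SD, cut at about 6% in these data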
535nm interf DR – 535nm optical interference dose response, HGIII-sPLA2 counter-screen; shares compounds with sPLA2-III inh; BODIPY FL product fluorescence interference, cell-free; IC50, µM; 240 tested, under 10 active;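 active = IC50 at or below 10 µM; inactive = IC50 above 10 µM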
Large screens that a line does not name were inactive (follow-up assays come after a bar, where shown). The list is not random: actives were taken first. Their share in the collection is about 1.9%.

CCC1CCCCN1C(=S)NC(=O)c1cc(S(=O)(=O)N2CCOCC2)ccc1C (stereo not given)	sPLA2-III inh 20 | hGIII sPLA2 conf inactive | BODIPY interf inactive
Cn1cc(Br)c(C(=O)NC2C3CC4CC(C3)CC2C4)n1 (stereo not given)	none
CN1CCN(c2ccc(-c3cc(NC=O)c4ncc(-c5ccc(F)c(Cl)c5)n4c3)cc2)CC1	none
CCn1ncc(Cl)c1C(=O)NC(C)c1ccccc1 (stereo not given)	sPLA2-III inh 20.6 | hGIII sPLA2 conf inactive | BODIPY interf inactive
CC12CCC(C(=O)NCCCN3CCOCC3)(C(Br)C1=O)C2(C)C (stereo not given)	sPLA2-III inh 21 | hGIII sPLA2 conf inactive | BODIPY interf inactive
Fc1cccc(-c2n[nH]c(=S)n2-c2ccccc2)c1	sPLA2-III inh 25 | hGIII sPLA2 conf inactive | BODIPY interf inactive
COC(=O)[C@@]12CCCCC3=C1N(CCC3)C(=O)[C@H]2CC(=O)NCc1ccc(C)o1	none (no result: ARFGAP1 inhibitor, ASAP1 GAP inh)
CCCCC(=O)Nc1ccc(C(=O)NNC(=S)NC(=O)c2ccco2)cc1	sPLA2-III inh 20 | hGIII sPLA2 conf 24 | BODIPY interf inactive
O=C(Nc1c(-c2ccc(F)cc2)nc2ncccn12)C1CC1	none (no result: ARFGAP1 inhibitor, ASAP1 GAP inh)
CCNC(=O)N(C)[C@H]1C[C@H]2c3[nH]c4cccc(-c5ccc6c(c5)OCO6)c4c3CCN2C[C@H]1[C@H](C)O	none (no result: ARFGAP1 inhibitor, ASAP1 GAP inh)
COc1ccc2c(c1)CNC2CS(=O)(=O)NCc1ccc(F)cc1 (stereo not given)	none (no result: ARFGAP1 inhibitor, ASAP1 GAP inh)
COC(=O)c1cc2c(c3c4cc(C)ccc4n(S(=O)(=O)c4ccc(C)cc4)c13)C(=O)N(Cc1ccccc1OC)C2	none
CSc1cccc(NC(=S)N2CCC(N(C)C3CCCC3)CC2)c1	sPLA2-III inh 19.4 | hGIII sPLA2 conf inactive | BODIPY interf inactive
CC(=O)OCC(=O)N1CCN(C(=O)C(=O)c2cccc(C(F)(F)F)c2)CC1	sPLA2-III inh 22 | hGIII sPLA2 conf inactive | BODIPY interf inactive
COC(=O)C1CN(Cc2ccc(OC)cc2)CCS(=O)(=O)N1Cc1cn(Cc2ccc(C)cc2)nn1 (stereo not given)	none (no result: ARFGAP1 inhibitor, ASAP1 GAP inh)
COc1ccc(-n2c(SCC(=O)Nc3cc(C)c(NC(=O)c4ccccc4)cc3OC)nnc2-c2ccccc2F)cc1	none (no result: ARFGAP1 inhibitor, ASAP1 GAP inh)
O=C(CSc1nnc(-c2ccccc2)n1-c1ccc(Cl)cc1)NNC(=S)Nc1ccccc1	sPLA2-III inh 26 | hGIII sPLA2 conf 39 | BODIPY interf inactive | 535nm interf DR inactive
O=C(Cc1ccccc1)NNC(=S)NC(=O)c1cccs1	sPLA2-III inh 21 | hGIII sPLA2 conf 35 | BODIPY interf inactive | 535nm interf DR inactive
COCCN1C[C@@H](CO)O[C@@H](n2cnc3c(N4CCCC4)ncnc32)C1	sPLA2-III inh 20 | hGIII sPLA2 conf inactive | BODIPY interf inactive
O=C(c1cccc(I)c1)N1CCC(Oc2cccnc2)CC1	none (no result: ARFGAP1 inhibitor, ASAP1 GAP inh)
COCCCNC(=O)CN1C(=O)CSc2ncccc21	sPLA2-III inh 19 | hGIII sPLA2 conf inactive | BODIPY interf inactive
Cc1cccc(OCCN2C(=O)C(=O)c3cc(C)ccc32)c1	sPLA2-III inh 23.9 | hGIII sPLA2 conf 21.3 | BODIPY interf inactive
COc1cccc(/C=N/NC(=S)NC2CC3CCC2C3)c1OC (stereo not given)	none
C#CCCCN([C@H](C(=O)OC)C(C)C)S(=O)(=O)c1ccc(F)cc1Br	none (no result: ARFGAP1 inhibitor, ASAP1 GAP inh)
O=C(CC1CCCC1)N1CC[C@H]2[C@H](CCCN2Cc2ccc(F)cc2)C1	none (no result: ARFGAP1 inhibitor, ASAP1 GAP inh)
C=CCNS(=O)(=O)c1ccc(OCC(=O)OC)cc1	sPLA2-III inh 23.9 | hGIII sPLA2 conf inactive | BODIPY interf inactive
Cc1nn(C)cc1-c1n[nH]c(=S)n1-c1ccc(F)cc1	sPLA2-III inh 29 | hGIII sPLA2 conf inactive | BODIPY interf inactive
CCN(CC)c1ccc(/C=C(\C#N)C(N)=O)cc1	none
CCCc1c(C(=O)N/N=C/C(C)=C/c2ccccc2)nnn1-c1nonc1N	none
COc1ccc(C)cc1NC(=O)CNC(c1ccccc1)c1ccc(C)cc1 (stereo not given)	none
Nc1ccc2c(c1)C(=O)c1cc(N)c(Cl)cc1-2	sPLA2-III inh 29.1 | hGIII sPLA2 conf 30.9 | BODIPY interf 8.2
c1ccc(-c2cccc(CNc3nc(-c4ccccn4)nnc3-c3ccccc3)c2)cc1	sPLA2-III inh 25.4 (no result: ARFGAP1 inhibitor, ASAP1 GAP inh) | hGIII sPLA2 conf inactive | BODIPY interf inactive

Assay outcomes (PubChem)
